From ChEMBL document CHEMBL1153929, “Exploration and synthesis of curcumin analogues with improved structural stability both in vitro and in vivo as cytotoxic agents” (Bioorg Med Chem, 2009)

Tests used:
[1] = AUC (0 to infinity) in healthy Sprague-Dawley rat at 500 mg/kg, po administered as single dose; type: ADME, organism-based; parameters: dose 500 mg/kg, route oral, time infinity; conditions: plasma
How it was run: (§1)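 Four rats per group, dosed once by oral gavage at 500 mg/kg, suspended with the aid of 1% CMCNa. Blood (0.5 ml) was taken from the orbital venous plexus at 0.083, 0.25, 0.5, 1, 2, 4 and 8 h. Plasma (200 µl) was extracted with ethyl acetate/chloroform and assayed by isocratic HPLC on an ODS2 column. Parameters came from non-compartmental analysis.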

[2] = Metabolic stability in Sprague-Dawley rat plasma assessed as drug recovery at 0.8 ug/ml by RP-HPLC; type: ADME, cell-free; conditions: read-out: Stability
CNE = test: Cytotoxicity against human CNE cells after 72 hrs by MTT assay; type: functional, cell-based
How it was run: (§2)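 Cells were plated at 5000 per well in 1640 medium with 5% heat-inactivated calf serum and penicillin/streptomycin, at 37 °C and 5% CO2. After 24 h, compounds in DMSO were added at final 100, 33.3, 11.1 and 3.7 µg/ml for 72 h. MTT (5 mg/ml in 0.9% NaCl) was then added for 3 h, the formazan dissolved in DMSO, and absorbance read at 570 nm.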

[3] = AUC (0 to t) in healthy Sprague-Dawley rat at 500 mg/kg, po administered as single dose; type: ADME, organism-based; parameters: dose 500 mg/kg, route oral; conditions: plasma; how it was run: as §1
[4] = Mean residence time (0 to t) in healthy Sprague-Dawley rat at 500 mg/kg, po administered as single dose; type: ADME, organism-based; parameters: dose 500 mg/kg, route oral; conditions: in vivo; how it was run: as §1
[5] = Mean residence time (0 to infinity) in healthy Sprague-Dawley rat at 500 mg/kg, po administered as single dose; type: ADME, organism-based; parameters: dose 500 mg/kg, route oral; conditions: in vivo; how it was run: as §1
[6] = Apparent oral clearance in healthy Sprague-Dawley rat at 500 mg/kg, po administered as single dose; type: ADME, organism-based; parameters: dose 500 mg/kg, route oral; conditions: in vivo; how it was run: as §1
[7] = Metabolic stability in Sprague-Dawley rat plasma assessed as drug recovery at 3.2 ug/ml by RP-HPLC; type: ADME, cell-free; conditions: read-out: Stability
[8] = Half life in healthy Sprague-Dawley rat at 500 mg/kg, po administered as single dose; type: ADME, organism-based; parameters: dose 500 mg/kg, route oral; conditions: in vivo; how it was run: as §1
[9] = Cytotoxicity against human LS 174T cells after 72 hrs by MTT assay; type: functional, cell-based; conditions: LS174T; how it was run: as §2
[10] = Hydrolytic stability assessed as compound degradation at 2 mg in sodium dihydrogen phosphate buffered 0.3% sodium carboxymethylcellulose solution at pH 7.4 after 45 hrs by HPLC; type: physicochemical; conditions: read-out: Activity
How it was run: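 2 mg of sample was vortexed into 1 ml of 0.3% (w/v) CMCNa solution in phosphate buffer at pH 7.4 and kept in the dark at 37 °C. HPLC peak areas were recorded. Degradation = (area at 0 h − area at end time) / area at 0 h × 100%.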

[11] = Cmax in healthy Sprague-Dawley rat at 500 mg/kg, po administered as single dose; type: ADME, organism-based; parameters: dose 500 mg/kg, route oral; conditions: in vivo; how it was run: as §1
[12] = Metabolic stability in Sprague-Dawley rat plasma assessed as drug recovery at 0.2 ug/ml by RP-HPLC; type: ADME, cell-free; conditions: read-out: Stability
[13] = Tmax in healthy Sprague-Dawley rat at 500 mg/kg, po administered as single dose; type: ADME, organism-based; parameters: dose 500 mg/kg, route oral; conditions: in vivo; how it was run: as §1
Blood [14] = test: Drug level in portal blood of patient with cancer at 3.6 g/day by HPLC; type: ADME, tissue-based; conditions: human, read-out: Drug uptake
PC-3 = test: Cytotoxicity against human PC3 cells after 72 hrs by MTT assay; type: functional, cell-based; conditions: PC-3, 72 h; how it was run: as §2
BGC-823 = test: Cytotoxicity against human BGC823 cells after 72 hrs by MTT assay; type: functional, cell-based; conditions: BGC-823, 72 h; how it was run: as §2
[15] = Chemical stability assessed as half life in pH 8 buffer containing 10% cyclodextrins; type: physicochemical
KB (human) = test: Cytotoxicity against human KB cells after 72 hrs by MTT assay
[16] = Metabolic stability in Sprague-Dawley rat plasma assessed as drug recovery at 0.05 ug/ml by RP-HPLC; type: ADME, cell-free; conditions: read-out: Stability
HeLa = test: Cytotoxicity against human HeLa cells after 72 hrs by MTT assay; type: functional, cell-based; how it was run: as §2
HL-60 (human) = test: Cytotoxicity against human HL60 cells after 72 hrs by MTT assay; conditions: HL-60, 72 h
[17] = Plasma concentration in healthy Sprague-Dawley rat at 500 mg/kg, po administered as single dose after 2 hrs; type: ADME, organism-based; parameters: dose 500 mg/kg, route oral; conditions: read-out: Drug uptake; how it was run: as §1
[18] = Chemical stability assessed as compound degradation in 0.1 M phosphate buffer at pH 7.2 within 30 mins; type: physicochemical; conditions: read-out: Activity
Blood [19] = test: Drug level in peripheral blood of patient with cancer at 3.6 g/day by HPLC; type: ADME, tissue-based; conditions: human, read-out: Drug uptake
Liver = test: Drug level in liver of patient with cancer at 3.6 g/day by HPLC; type: ADME, tissue-based; conditions: human, in vivo; read-out: Drug uptake
[20] = Drug level in bile of patient with cancer at 3.6 g/day by HPLC; type: ADME, tissue-based; conditions: human, in vivo; read-out: Drug uptake
[21] = Metabolic stability in Sprague-Dawley rat plasma assessed as drug recovery at 12.8 ug/ml by RP-HPLC; type: ADME, cell-free; conditions: read-out: Stability

AUC(0-inf) [1] | AUC(0-t) [3] | MRT last [4] | MRT inf [5] | CL/F [6] | remaining at 3.2 ug/ml [7] | half-life [8] | degraded at 45 h [10] | Cmax [11] | remaining at 0.2 ug/ml [12] | Tmax [13] | Structure (SMILES) | IC50 (CNE) | IC50 [9] | IC50 (PC-3) | IC50 (BGC-823) | IC50 (HeLa) | further results
4910 ng·h/mL | 2960 ng·h/mL | 2.96 h | 8.48 h | 2090 mL/min/kg | 97.6% | 5.96 h | 0% | 822 ng/mL | 96.4% | 1 h | COc1cc(/C=C/C(=O)/C=C/c2ccc(O)c(OC)c2)ccc1O | 6.8 µM | 3.7 µM | – | – | – | remaining at 0.8 ug/ml [2]: 98.3%
672 ng·h/mL | 275 ng·h/mL | 3.44 h | 22.7 h | – | 98.7% | 2.41 h | > 64% | 91 ng/mL | 98.2% | 0.5 h | COc1cc(/C=C/C(=O)CC(=O)/C=C/c2ccc(O)c(OC)c2)ccc1O [CURCUMIN] | 32.8 µM | 6.4 µM | 15 µM | 16.7 µM | 17.5 µM | concentration (Blood [14]): 1300 nM; half-life [15]: 10.5 h; IC50 (KB (human)): 35.9 µM; remaining at 0.05 ug/ml [16]: 97.7%; IC50 (HL-60 (human)): 11.6 µM; concentration at 2 h [17]: 40 ng/mL; degraded at 0.5 h [18]: 92%; concentration (Blood [19]): 1300 nM; concentration (Liver): 1300 nM; concentration [20]: 1300 nM
14900 ng·h/mL | 12100 ng·h/mL | 2.49 h | 4.16 h | 650 mL/min/kg | 97.1% | 2.92 h | 0% | 4100 ng/mL | 96.5% | 0.25 h | O=C(/C=C/c1ccccc1Br)/C=C/c1ccccc1Br | – | 4 µM | 15.4 µM | 16.1 µM | 34.2 µM | remaining at 12.8 ug/ml [21]: 95.2%
